pIC50: −log10 of the molar value.
How the values were obtained:
[1] = Metabolic stability in human liver microsome assessed as compound remaining after 30 mins; format: ADME; settings: liver microsomes, read-out: Stability
[2] = Metabolic stability in rat liver microsome assessed as compound remaining after 30 mins; format: ADME; settings: liver microsomes, read-out: Stability
[3] = biological target: T1, Nuclear receptor subfamily 1 group I member 2 (Homo sapiens, UniProt O75469); assay: Activity at human PXR receptor transfected in human HepG2 cells assessed as receptor activation at 2 uM by luciferase based reporter gene assay relative to rifampin; format: cell-based; settings: hepg2, 2 µM
T1 sequence (O75469 whole entry): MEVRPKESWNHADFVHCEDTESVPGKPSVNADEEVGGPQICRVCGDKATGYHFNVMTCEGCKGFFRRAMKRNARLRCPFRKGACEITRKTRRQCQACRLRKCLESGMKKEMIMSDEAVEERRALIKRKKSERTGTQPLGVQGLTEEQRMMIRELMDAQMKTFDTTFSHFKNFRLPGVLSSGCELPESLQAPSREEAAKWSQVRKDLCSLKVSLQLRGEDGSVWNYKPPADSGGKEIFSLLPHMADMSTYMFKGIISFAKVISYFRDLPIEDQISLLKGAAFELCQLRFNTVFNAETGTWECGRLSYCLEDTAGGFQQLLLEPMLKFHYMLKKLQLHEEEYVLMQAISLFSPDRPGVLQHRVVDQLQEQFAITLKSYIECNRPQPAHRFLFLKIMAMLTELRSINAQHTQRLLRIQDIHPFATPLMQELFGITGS
Procedure, shortened: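 HepG2 cells transfected with human PXR cDNA and a luciferase reporter construct driven by the CYP3A4 gene. Cells were exposed to test article, and luciferase activity was read by chemiluminescence. Rifampin at 10 µM served as the positive control.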

HeLa = assay: Cytotoxicity against human HeLa cells; format: functional, cell-based
[4] = Metabolic stability in human hepatocyte assessed as compound remaining after 90 mins; format: ADME, cell-based; settings: hepatocytes, read-out: Stability
[5] = Metabolic stability in rat hepatocyte assessed as compound remaining after 90 mins; format: ADME, cell-based; settings: hepatocytes, read-out: Stability
[6] = Fraction unbound in human plasma; format: ADME, cell-free
Procedure, shortened: (§1)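 Unbound fraction (fu) in plasma was measured with a 4 h ultracentrifugation protocol, with samples analyzed by mass spectrometry.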

[7] = Fraction unbound in rat plasma; format: ADME, cell-free; procedure, shortened: as §1
[8] = biological target: T2, 11-beta-hydroxysteroid dehydrogenase 1 (Homo sapiens, UniProt P28845); assay: Inhibition of human recombinant 11beta-HSD1 expressed in baculovirus system by scintillation proximity assay
[9] = biological target: T2, 11-beta-hydroxysteroid dehydrogenase 1; assay: Inhibition of human recombinant 11beta-HSD1 expressed HEK293 cells by scintillation proximity assay; format: cell-based
[10] = biological target: T2, 11-beta-hydroxysteroid dehydrogenase 1; assay: Inhibition of human recombinant 11beta-HSD1 expressed HEK293 cells by scintillation proximity assay in presence of human serum albumin; format: cell-based
[11] = Oral bioavailability in rat at 2.0 mg/kg; format: ADME, organism-based; settings: in vivo
Procedure, shortened: (§2)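 Rats received each compound both iv (0.39, 0.50 or 0.51 mg/kg, depending on compound) and orally at 2.0 mg/kg. Plasma clearance was taken from the iv arm and oral bioavailability (%F) from the po dose.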

[12] = Clearance in rat at 0.50 mg/kg, iv; format: ADME, organism-based; set-up: dose 0.5 mg/kg, route intravenous; settings: in vivo, 0.5 mg/kg; procedure, shortened: as §2
[13] = Clearance in rat at 0.39 mg/kg, iv; format: ADME, organism-based; set-up: dose 0.39 mg/kg, route intravenous; settings: in vivo; procedure, shortened: as §2
[14] = Clearance in rat at 0.51 mg/kg, iv; format: ADME, organism-based; set-up: dose 0.51 mg/kg, route intravenous; settings: in vivo; procedure, shortened: as §2

T2 sequence (P28845 whole entry): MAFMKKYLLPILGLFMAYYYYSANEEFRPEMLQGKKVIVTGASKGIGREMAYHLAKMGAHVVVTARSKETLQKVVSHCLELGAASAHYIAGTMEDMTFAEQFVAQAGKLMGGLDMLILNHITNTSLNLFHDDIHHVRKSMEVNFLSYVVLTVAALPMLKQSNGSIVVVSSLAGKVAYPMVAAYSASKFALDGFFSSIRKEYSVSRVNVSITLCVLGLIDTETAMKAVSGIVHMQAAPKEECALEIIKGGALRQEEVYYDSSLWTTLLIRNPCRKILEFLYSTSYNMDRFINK

| SMILES | remaining at 0.5 h [1] [%] | remaining at 0.5 h [2] [%] | Activity [3] [%] | pIC50 (HeLa) | further results |
| --- | --- | --- | --- | --- | --- |
| C[C@@](O)(c1ccc(C(=O)N(C2CC2)[C@H]2CC[C@@H](CC#N)CC2)cc1)C(F)(F)F | 70 | 5 | 74 | – | – |
| C[C@](O)(c1ccc(C(=O)N(C2CC2)[C@H]2CC[C@H](CC3(C(N)=O)CC3)CC2)cc1)C(F)(F)F | > 90 | > 90 | 6.5 | 5.10 | remaining at 1.5 h [4]: > 90%; remaining at 1.5 h [5]: 73%; fraction unbound [6]: 0.12; fraction unbound [7]: 0.048 |
| CC(C)(C#N)C[C@H]1CC[C@H](N(C(=O)c2ccc([C@](C)(O)C(F)(F)F)cc2)C2CC2)CC1 | > 90 | 77 | 60 | – | – |
| C[C@](O)(c1ccc(C(=O)N(C2CC2)C2CCN(CC3(C(N)=O)CC3)CC2)cc1)C(F)(F)F | > 90 | 86 | 4 | < 5.00 | bioavailability [11]: 69%; remaining at 1.5 h [4]: > 90%; remaining at 1.5 h [5]: 69%; fraction unbound [6]: 0.48; fraction unbound [7]: 0.2; clearance [12]: 0.89 L/h/kg |
| CC(C)(C[C@H]1CC[C@H](N(C(=O)c2ccc([C@](C)(O)C(F)(F)F)cc2)C2CC2)CC1)C(N)=O | > 90 | > 90 | 4 | < 5.00 | bioavailability [11]: 32%; remaining at 1.5 h [4]: 84%; remaining at 1.5 h [5]: 10%; clearance [13]: 1.3 L/h/kg |
| C[C@](O)(c1ccc(C(=O)N(C2CC2)[C@H]2CC[C@H](CC3(C#N)CC3)CC2)cc1)C(F)(F)F | > 90 | > 90 | 60 | 5.40 | – |
| C[C@@](O)(c1ccc(C(=O)N(C2CC2)[C@H]2CC[C@H](CC#N)CC2)cc1)C(F)(F)F | > 90 | 73 | 75 | – | – |
| C[C@](O)(c1ccc(C(=O)N(C2CC2)[C@H]2CC[C@H](c3cccnc3)CC2)cc1)C(F)(F)F | – | – | – | 5.60 | – |
| C[C@](O)(c1ccc(C(=O)N(C2CC2)C2CCN(CC3(C#N)CC3)CC2)cc1)C(F)(F)F | 86 | 28 | 3 | < 5.00 | – |

Continued, in another order:

| remaining at 0.5 h [1] [%] | remaining at 0.5 h [2] [%] | Activity [3] [%] | SMILES | pIC50 (HeLa) | further results |
| --- | --- | --- | --- | --- | --- |
| > 90 | – | 30 | C[C@](O)(c1ccc(C(=O)N(C2CC2)[C@H]2CC[C@H](CCC#N)CC2)cc1)C(F)(F)F | < 5.00 | – |
| 64 | < 5 | 56 | C[C@](O)(c1ccc(C(=O)N(C2CC2)[C@H]2CC[C@@H](CCC#N)CC2)cc1)C(F)(F)F | < 5.00 | pIC50 [8]: 8.55; pIC50 [9]: 8.00; pIC50 [10]: 6.89 |
| – | – | 1 | C[C@](O)(c1ccc(C(=O)N(C2CCC(CC(N)=O)CC2)C2CC2)cc1)C(F)(F)F (mixture of isomers) | – | – |
| > 90 | > 90 | 5 | C[C@@](O)(c1ccc(C(=O)N(C2CC2)[C@H]2CC[C@H](CCC(N)=O)CC2)cc1)C(F)(F)F | < 5.00 | clearance [14]: 3 L/h/kg; bioavailability [11]: 22%; remaining at 1.5 h [4]: 32%; remaining at 1.5 h [5]: < 5% |
| > 90 | 72 | 100 | C[C@@](O)(c1ccc(C(=O)N(C2CC2)[C@H]2CC[C@@H](CCC(N)=O)CC2)cc1)C(F)(F)F | < 5.00 | – |

From ChEMBL document CHEMBL1153293, “Discovery and optimization of piperidyl benzamide derivatives as a novel class of 11beta-HSD1 inhibitors” (Bioorg Med Chem Lett, 2009)
